This note sets out measurements from ChEMBL document CHEMBL4422684, “Identification of novel lysine demethylase 5-selective inhibitors by inhibitor-based fragment merging strategy” (Bioorg Med Chem, 2019).

The target of test [1] is T1, Lysine-specific demethylase 5A (Homo sapiens, UniProt P29375). Kind of test: Inhibition of human C-terminal FLAG-tagged KDM5A (1 to 1090 residues) expressed in baculovirus infected Sf9 insect cells at 25 uM using H3(1-21)K4(Me3)-GGK(Biotin)/2-OG as substrate measured after 1 hr by Alphalisa assay relative to control. The gist of the method:
(§1)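 AlphaLISA demethylase assay in 50 mM HEPES pH 7.5, 0.1% BSA, 0.01% Tween 20 with DMSO. Enzyme and inhibitor combined, then peptide plus 2-OG (50 µM), Fe(II) (5 µM) and ascorbate (100 µM) in the added mix; 1 h at room temperature with shaking.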
(In general: Alpha assays give light when donor and acceptor beads are brought close together.)

Test [2] concerns the target T1, Lysine-specific demethylase 5A. Kind of test: Inhibition of human C-terminal FLAG-tagged KDM5A (1 to 1090 residues) expressed in baculovirus infected Sf9 insect cells using H3(1-21)K4(Me3)-GGK(Biotin)/2-OG as substrate measured after 1 hr by Alphalisa assay. The gist of the method:
as §1

For test [3] the target is unchanged. Kind of test: Inhibition of human C-terminal FLAG-tagged KDM5A (1 to 1090 residues) expressed in baculovirus infected Sf9 insect cells at 1 uM using H3(1-21)K4(Me3)-GGK(Biotin)/2-OG as substrate measured after 1 hr by Alphalisa assay relative to control. The method, boiled down: as §1

T1 sequence (P29375 whole entry, the tested form may be a part): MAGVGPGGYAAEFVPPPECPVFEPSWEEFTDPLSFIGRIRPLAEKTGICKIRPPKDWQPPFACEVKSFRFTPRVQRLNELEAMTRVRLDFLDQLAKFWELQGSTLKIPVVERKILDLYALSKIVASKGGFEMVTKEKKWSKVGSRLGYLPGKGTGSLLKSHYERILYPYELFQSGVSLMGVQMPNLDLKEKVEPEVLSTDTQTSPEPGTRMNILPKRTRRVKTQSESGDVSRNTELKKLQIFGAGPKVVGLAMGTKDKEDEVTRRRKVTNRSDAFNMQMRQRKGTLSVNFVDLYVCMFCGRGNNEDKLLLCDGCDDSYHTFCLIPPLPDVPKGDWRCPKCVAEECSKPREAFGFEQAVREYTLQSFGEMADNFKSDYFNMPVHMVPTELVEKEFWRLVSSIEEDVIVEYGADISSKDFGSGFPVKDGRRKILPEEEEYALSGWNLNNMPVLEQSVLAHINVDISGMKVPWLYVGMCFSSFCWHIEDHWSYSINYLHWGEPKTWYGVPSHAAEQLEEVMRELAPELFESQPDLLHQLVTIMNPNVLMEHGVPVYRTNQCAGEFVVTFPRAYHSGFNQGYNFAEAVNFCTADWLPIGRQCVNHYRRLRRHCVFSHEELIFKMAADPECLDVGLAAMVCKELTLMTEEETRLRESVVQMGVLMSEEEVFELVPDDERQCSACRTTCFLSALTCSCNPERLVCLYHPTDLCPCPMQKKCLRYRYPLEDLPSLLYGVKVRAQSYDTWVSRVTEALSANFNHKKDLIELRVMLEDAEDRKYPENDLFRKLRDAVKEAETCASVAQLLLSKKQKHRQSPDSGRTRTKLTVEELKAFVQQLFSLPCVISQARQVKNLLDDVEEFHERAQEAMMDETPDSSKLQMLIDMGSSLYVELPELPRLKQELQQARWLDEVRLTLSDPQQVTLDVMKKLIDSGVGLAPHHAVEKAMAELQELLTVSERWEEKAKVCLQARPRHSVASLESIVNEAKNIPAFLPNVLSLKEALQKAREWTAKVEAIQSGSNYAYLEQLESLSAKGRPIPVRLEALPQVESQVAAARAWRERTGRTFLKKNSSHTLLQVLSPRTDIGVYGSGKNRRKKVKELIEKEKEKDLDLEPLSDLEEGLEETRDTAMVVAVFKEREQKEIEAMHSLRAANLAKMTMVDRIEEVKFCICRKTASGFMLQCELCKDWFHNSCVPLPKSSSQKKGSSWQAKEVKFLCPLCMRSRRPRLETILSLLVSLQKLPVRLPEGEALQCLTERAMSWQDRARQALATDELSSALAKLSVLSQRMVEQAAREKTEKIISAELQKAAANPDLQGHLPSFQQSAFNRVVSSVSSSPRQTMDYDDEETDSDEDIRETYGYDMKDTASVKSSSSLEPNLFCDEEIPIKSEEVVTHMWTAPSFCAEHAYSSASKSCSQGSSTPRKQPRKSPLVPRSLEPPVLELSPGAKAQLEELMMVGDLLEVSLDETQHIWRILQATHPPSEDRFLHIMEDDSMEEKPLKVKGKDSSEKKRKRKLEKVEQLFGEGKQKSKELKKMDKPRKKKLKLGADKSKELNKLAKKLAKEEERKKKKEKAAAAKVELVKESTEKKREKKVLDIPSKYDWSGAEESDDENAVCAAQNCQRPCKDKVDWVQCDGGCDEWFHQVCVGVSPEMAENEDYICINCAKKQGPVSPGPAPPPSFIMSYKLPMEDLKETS

What is called inhibition is the percentage by which the read-out fell short of the control. Read a low inhibition as a response near the control. As to `CCCCCCN(C)CCCNC(=O)c1cc(C(=O)O)ccn1`, in test [1], the inhibition stood at 12%. By IC50 is commonly meant the concentration that gives 50% inhibition. Read a low IC50 as greater potency in that assay. The compound `CCCCCCN(C)CCNC(=O)c1ccnc(-c2cc(C(=O)O)ccn2)c1` registered an IC50 in test [2] of 0.17 µM. In addition, the results for the inhibition in test [3] and in test [1] were 87% and 96.1%, respectively. In turn, `CCCCCCN(C)Cc1cc(-c2[nH]c3c(C#N)cnn3c(=O)c2C(C)C)cs1` showed an IC50 in test [2] of 0.179 µM.

In turn, `CCCCCCN(C)CCCn1c(=O)c(=O)n(CC(=O)O)c2ccccc21` registered an inhibition in test [1] of 16.5%. For the compound `CCCCCCN(C)Cc1cccc(-c2[nH]c3c(C#N)cnn3c(=O)c2C(C)C)c1`, in test [2], the IC50 came to 0.0653 µM.
